Reference: ChEMBL document CHEMBL2169833, “Solubility-driven optimization of phosphodiesterase-4 inhibitors leading to a clinical candidate” (J Med Chem, 2012)
Converted amounts (≈) assume the structure as drawn.

Columns and labels:
Rattus norvegicus [1] = test: Half life in po dosed rat; format: ADME, organism-based; settings: in vivo
Procedure, shortened: (§1)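 Rat PK after iv and po dosing, some compounds given as the potassium or sodium salt. Vehicle was PBS or 25/75 PEG200/PBS. Dose matched formulation strength: iv 1.05, 2.1 or 4.2 μmol/kg; po 2.1 or 4.2 μmol/kg. For some compounds iv and po used the same dose (2.1 or 4.2 μmol/kg).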

[2] = Thermodynamic solubility of the compound at pH 1; format: physicochemical; settings: buffer
Phosphodiesterase 4 = Phosphodiesterase 4 (Homo sapiens, UniProt P27815+Q08499+Q07343+Q08493); test: Inhibition of PDE4 in human PBMC assessed as inhibition of LPS-induced TNFalpha production incubated for 10 mins prior to LPS-challenge measured after 20 hrs by sandwich ELISA
Procedure, shortened: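 Human PBMC were isolated from normal donors by Ficoll−Hypaque and grown at 1 × 10⁶ cells/mL in RPMI1640 with 10% FCS. Compound was preincubated 10 min, then LPS added (10 ng/mL, stock added). Cells were incubated 20 h at 37 °C in 5% CO₂. Supernatant TNF-α was measured by sandwich ELISA at OD405 (sensitivity ~10 pg/mL). IC50 came from inhibition curves.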

[3] = Cmax in po dosed rat; format: ADME, organism-based; set-up: route oral; settings: in vivo; procedure, shortened: as §1
[4] = Clearance in iv dosed rat; format: ADME, organism-based; settings: in vivo; procedure, shortened: as §1
[5] = Oral bioavailability in rat; format: ADME, organism-based; settings: in vivo; procedure, shortened: as §1
[6] = Thermodynamic aqueous solubility of the compound at pH 6.8; format: physicochemical; settings: buffer, read-out: Therm_solubility
[7] = AUC total in po dosed rat; format: ADME, organism-based; settings: plasma; procedure, shortened: as §1
[8] = Volume of distribution at steady state in iv dosed rat; format: ADME, organism-based; settings: in vivo, read-out: Vdss; procedure, shortened: as §1
[9] = Tmax in po dosed rat; format: ADME, organism-based; settings: in vivo; procedure, shortened: as §1
[10] = Cmax in rat at 4.2 umol/kg, po; format: ADME, organism-based; set-up: dose 4.2 umol/kg, route oral; settings: in vivo; procedure, shortened: as §1
[11] = Clearance in rat at 4.2 umol/kg, iv; format: ADME, organism-based; settings: in vivo; procedure, shortened: as §1
[12] = Half life in rat at 4.2 umol/kg, po; format: ADME, organism-based; settings: in vivo; procedure, shortened: as §1
[13] = Volume of distribution at steady state in rat at 4.2 umol/kg, iv; format: ADME, organism-based; settings: in vivo, read-out: Vdss; procedure, shortened: as §1
[14] = (§2) AUC total in rat at 4.2 umol/kg, po; format: ADME, organism-based, Plasma; settings: plasma, 4.2 umol/kg; procedure, shortened: as §1
[15] = Tmax in rat at 4.2 umol/kg, po; format: ADME, organism-based; settings: in vivo; procedure, shortened: as §1
[16] = target: 3',5'-cyclic-AMP phosphodiesterase 4A (Homo sapiens, UniProt P27815); test: Inhibition of human PDE4A-mediated [3H]CAMP hydrolysis after 30 to 60 mins by scintillation proximity assay
Procedure, shortened: (§3)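 Enzyme was diluted in 10 mM Tris-HCl pH 7.5 with 1 mM EDTA to give 10–30% substrate hydrolysis. Substrate was [3H]-cAMP (0.1 μCi) with 1 μM cAMP. Inhibitors were tested at 10 concentrations with 1% DMSO, 30−60 min at room temperature, stopped with PDE SPA beads and counted. IC50 came from curves. Mean of ≥2 experiments in duplicate, SEM where n ≥ 3.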

[17] = target: 3',5'-cyclic-AMP phosphodiesterase 4D (Homo sapiens, UniProt Q08499); test: Inhibition of human PDE4D-mediated [3H]CAMP hydrolysis after 30 to 60 mins by scintillation proximity assay; procedure, shortened: as §3
[18] = target: 3',5'-cyclic-AMP phosphodiesterase 4B (Homo sapiens, UniProt Q07343); test: Inhibition of human PDE4B-mediated [3H]CAMP hydrolysis after 30 to 60 mins by scintillation proximity assay; procedure, shortened: as §3
[19] = Volume of distribution at steady state in rat at 1.05 umol/kg, iv; format: ADME, organism-based; settings: in vivo, read-out: Vdss; procedure, shortened: as §1
[20] = (§4) AUC total in rat at 2.1 umol/kg, po; format: ADME, organism-based, Plasma; settings: plasma, 2.1 umol/kg; procedure, shortened: as §1
[21] = Half life in rat at 2.1 umol/kg, po; format: ADME, organism-based; settings: in vivo; procedure, shortened: as §1
[22] = Cmax in rat at 2.1 umol/kg, po; format: ADME, organism-based; set-up: dose 2.1 umol/kg, route oral; settings: in vivo; procedure, shortened: as §1
[23] = Tmax in rat at 2.1 umol/kg, po; format: ADME, organism-based; settings: in vivo; procedure, shortened: as §1
[24] = Clearance in rat at 1.05 umol/kg, iv; format: ADME, organism-based; settings: in vivo; procedure, shortened: as §1
[25] = (§5) Oral bioavailability in rat at 2.1 umol/kg; format: ADME, organism-based; settings: in vivo, 2.1 umol/kg; procedure, shortened: as §1
Rattus norvegicus [26] = test: Antiinflammatory activity in po dosed ovalbumin-sensitized Brown Norway rat assessed as inhibition of ovalbumin-induced eosinophil influx into BALF administered 2 hrs prior to ovalbumin-challenge measured after 24 hrs; format: functional
Procedure, shortened: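 Brown Norway rats were actively sensitized and dosed orally at 0.3, 1 or 3 mg/kg, or with vehicle PEG200:saline 1:1, 2 h before inhaled ovalbumin challenge. Saline-challenged rats served as controls. Eosinophils were counted in BAL fluid 24 h after challenge. Mean ± SEM, 5−10 animals per group. ED50 was estimated.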

Rattus norvegicus [27] = test: as §4; format: ADME, organism-based, Plasma; settings: in vivo; procedure, shortened: as §1
[28] = Volume of distribution at steady state in rat at 2.1 umol/kg, iv; format: ADME, organism-based; settings: in vivo, read-out: Vdss; procedure, shortened: as §1
Rattus norvegicus [29] = test: as §5; format: ADME, organism-based; settings: in vivo; procedure, shortened: as §1
[30] = Half life in ferret at 3.42 umol/kg, ig; format: ADME, organism-based, Mustela putorius furo; settings: in vivo, po
Procedure, shortened: (§6)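 Ferret PK after intragastric dosing as a solution in PEG200/saline (50/50, v/v) at 3.42 μmol/kg, with one compound at 2.98 μmol/kg. Plasma levels were measured. Detection limits were 0.5 μM for roflumilast and <0.02 μM for its N-oxide metabolite.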

Mustela putorius furo = test: Toxicity in ferret assessed as emesis at 0.075 to 4.8 mg/kg, po after 4 hrs; format: organism-based; set-up: dose 0.075-4.8 mg/kg, route oral; settings: in vivo
[31] = Cmax in ferret at 3.42 umol/kg, ig; format: ADME, organism-based, Mustela putorius furo; set-up: dose 3.42 umol/kg, route intragastric; settings: in vivo, po; procedure, shortened: as §6
[32] = AUC total in ferret at 3.42 umol/kg, ig; format: ADME, organism-based, Mustela putorius furo; settings: plasma, po; procedure, shortened: as §6
[33] = Tmax in ferret at 3.42 umol/kg, ig; format: ADME, organism-based, Mustela putorius furo; settings: in vivo, po; procedure, shortened: as §6
Rattus norvegicus [34] = test: Oral bioavailability in rat at 4.2 umol/kg; format: ADME, organism-based; settings: in vivo; procedure, shortened: as §1
Rattus norvegicus [35] = test: as §2; format: ADME, organism-based, Plasma; settings: in vivo; procedure, shortened: as §1

Chain of 3',5'-cyclic-AMP phosphodiesterase 4B (Q07343 whole entry): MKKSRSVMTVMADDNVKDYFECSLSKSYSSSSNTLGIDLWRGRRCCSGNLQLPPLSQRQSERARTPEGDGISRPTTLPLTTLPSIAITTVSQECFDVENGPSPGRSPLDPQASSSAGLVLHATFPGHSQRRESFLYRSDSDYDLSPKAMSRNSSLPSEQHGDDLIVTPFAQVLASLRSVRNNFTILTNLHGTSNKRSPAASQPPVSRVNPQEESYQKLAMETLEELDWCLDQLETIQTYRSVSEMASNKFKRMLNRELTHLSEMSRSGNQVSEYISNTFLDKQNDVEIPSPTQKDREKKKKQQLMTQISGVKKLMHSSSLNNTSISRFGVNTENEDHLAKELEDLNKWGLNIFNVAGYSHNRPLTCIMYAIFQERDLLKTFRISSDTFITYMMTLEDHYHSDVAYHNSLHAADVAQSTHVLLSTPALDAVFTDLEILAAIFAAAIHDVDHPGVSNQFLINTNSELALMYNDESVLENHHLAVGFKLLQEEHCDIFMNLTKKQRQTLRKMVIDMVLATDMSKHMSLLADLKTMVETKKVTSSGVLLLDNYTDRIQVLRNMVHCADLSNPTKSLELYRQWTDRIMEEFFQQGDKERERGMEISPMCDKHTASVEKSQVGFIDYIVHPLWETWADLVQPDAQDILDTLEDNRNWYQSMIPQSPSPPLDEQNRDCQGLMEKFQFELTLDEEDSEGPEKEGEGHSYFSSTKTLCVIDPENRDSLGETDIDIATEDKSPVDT
Chain of 3',5'-cyclic-AMP phosphodiesterase 4D (Q08499 whole entry): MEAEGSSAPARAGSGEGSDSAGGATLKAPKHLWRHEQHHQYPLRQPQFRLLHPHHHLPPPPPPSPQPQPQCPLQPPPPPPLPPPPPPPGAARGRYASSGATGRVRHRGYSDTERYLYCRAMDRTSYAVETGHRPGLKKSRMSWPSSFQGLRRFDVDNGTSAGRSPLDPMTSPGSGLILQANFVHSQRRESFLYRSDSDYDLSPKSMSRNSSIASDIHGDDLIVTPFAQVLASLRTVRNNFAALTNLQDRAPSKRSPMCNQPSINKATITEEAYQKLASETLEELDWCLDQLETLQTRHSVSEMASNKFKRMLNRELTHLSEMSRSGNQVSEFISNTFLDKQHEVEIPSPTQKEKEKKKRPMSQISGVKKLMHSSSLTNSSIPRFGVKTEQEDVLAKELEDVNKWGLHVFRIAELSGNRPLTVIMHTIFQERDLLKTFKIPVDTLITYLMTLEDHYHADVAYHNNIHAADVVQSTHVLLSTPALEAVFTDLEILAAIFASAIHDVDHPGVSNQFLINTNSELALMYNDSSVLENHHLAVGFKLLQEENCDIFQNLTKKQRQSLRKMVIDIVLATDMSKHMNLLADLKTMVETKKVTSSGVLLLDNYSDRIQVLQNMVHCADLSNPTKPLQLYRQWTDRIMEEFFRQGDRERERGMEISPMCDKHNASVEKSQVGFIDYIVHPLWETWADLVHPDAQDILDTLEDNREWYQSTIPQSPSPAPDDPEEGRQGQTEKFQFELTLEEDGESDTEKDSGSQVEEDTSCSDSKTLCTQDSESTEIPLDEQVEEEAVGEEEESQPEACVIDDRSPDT
Chain of 3',5'-cyclic-AMP phosphodiesterase 4A (P27815 whole entry): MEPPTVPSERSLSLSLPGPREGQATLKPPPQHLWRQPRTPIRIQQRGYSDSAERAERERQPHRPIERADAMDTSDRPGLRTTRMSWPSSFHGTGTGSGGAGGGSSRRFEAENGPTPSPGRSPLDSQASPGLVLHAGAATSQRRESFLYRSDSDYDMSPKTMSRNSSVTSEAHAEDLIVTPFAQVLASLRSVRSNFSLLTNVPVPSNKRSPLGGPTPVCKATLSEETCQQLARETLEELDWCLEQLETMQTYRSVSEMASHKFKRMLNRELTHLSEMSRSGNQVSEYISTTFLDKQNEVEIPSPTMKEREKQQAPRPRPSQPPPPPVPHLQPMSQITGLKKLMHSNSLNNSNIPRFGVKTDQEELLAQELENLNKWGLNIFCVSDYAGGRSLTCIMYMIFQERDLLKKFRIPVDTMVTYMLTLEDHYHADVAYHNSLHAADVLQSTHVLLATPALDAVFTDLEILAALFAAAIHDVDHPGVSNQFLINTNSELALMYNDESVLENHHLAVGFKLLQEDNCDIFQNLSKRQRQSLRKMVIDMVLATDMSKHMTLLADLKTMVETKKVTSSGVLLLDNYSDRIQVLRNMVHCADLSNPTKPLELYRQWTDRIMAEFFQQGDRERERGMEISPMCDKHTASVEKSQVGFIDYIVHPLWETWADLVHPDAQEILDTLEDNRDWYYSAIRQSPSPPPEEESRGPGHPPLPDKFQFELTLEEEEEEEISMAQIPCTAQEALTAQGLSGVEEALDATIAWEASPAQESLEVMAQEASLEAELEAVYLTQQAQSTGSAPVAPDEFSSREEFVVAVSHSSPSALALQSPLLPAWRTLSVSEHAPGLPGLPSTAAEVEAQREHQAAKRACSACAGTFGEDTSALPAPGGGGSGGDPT

O=C(O)c1ccc(-c2cc3cccnc3c(-c3ccc4nonc4c3)n2)cc1
t1/2 (Rattus norvegicus [1]): 12 h
Therm_solubility [2]: 0.04 µg/mL
IC50 (Phosphodiesterase 4): 0.0676 µM
Cmax [3]: 2.4 µM
clearance [4]: 0.14 L/h/kg
bioavailability [5]: 8%
solubility thermodynamic [6]: 2 µg/mL (≈ 5.43 µM)
AUC [7]: 8.72 µM·h
Vd [8]: 0.37 L/kg
Tmax [9]: 3.5 h

N#Cc1cccc(-c2nc([C@H]3CC[C@H](C(=O)[O-])CC3)cc3cccnc23)c1.[K+]
Cmax [10]: 8.3 µM
clearance [11]: 0.0132 L/h/kg
half-life [12]: 193 h
Vd [13]: 0.25 L/kg
AUC [14]: 1880 µM·h
Tmax [15]: 25 h

COc1cccc(-c2nc(N3CCC(C(=O)O)CC3)cc3cccnc23)c1
IC50 [16]: 0.537 µM
IC50 (Phosphodiesterase 4): 1.93 µM
IC50 [17]: 0.045 µM
solubility thermodynamic [6]: > 1000 µg/mL
IC50 [18]: 0.615 µM

O=C([O-])C1CCN(c2cc3cccnc3c(-c3cccc(OC(F)(F)F)c3)n2)CC1.[Na+]
Vd [19]: 0.25 L/kg
AUC [20]: 54.4 µM·h
half-life [21]: 7 h
Cmax [22]: 4.49 µM
Tmax [23]: 2.88 h
clearance [24]: 0.0588 L/h/kg
bioavailability [25]: 149%

O=C(O)[C@H]1CC[C@H](c2cc3cccnc3c(-c3cccc(F)c3)n2)CC1
inhibition (Rattus norvegicus [26]): Dose-dependent effect

O=C([O-])[C@H]1CC[C@H](c2cc3cccnc3c(-c3cccc(F)c3)n2)CC1.[K+]
AUC (Rattus norvegicus [27]): 4408 µM·min
half-life [21]: 9 h
Cmax [22]: 4.6 µM
Vd [28]: 0.09 L/kg
F (Rattus norvegicus [29]): 52%

O=C(O)C1CCN(c2cc3cccnc3c(-c3cccc(Cl)c3)n2)CC1
IC50 [16]: 0.364 µM
IC50 (Phosphodiesterase 4): 0.541 µM
IC50 [17]: 0.03 µM
solubility thermodynamic [6]: 140 µg/mL (≈ 381 µM)
IC50 [18]: 0.187 µM

O=C(O)[C@H]1CC[C@H](c2cc3cccnc3c(-c3cccc(OC(F)(F)F)c3)n2)CC1
half-life [30]: 1.87 h
IC50 [16]: 0.107 µM
Activity (Mustela putorius furo): Non-toxic
ED50 (Rattus norvegicus [26]): 2 mg/kg
IC50 (Phosphodiesterase 4): 0.052 µM
IC50 [17]: 0.024 µM
solubility thermodynamic [6]: 6 µg/mL (≈ 14.4 µM)
Cmax [31]: 10.5 µM
AUC [32]: 49.7 µM·h
Tmax [33]: 1.75 h
IC50 [18]: 0.043 µM

N#Cc1cccc(-c2nc(N3CCC(C(=O)O)CC3)cc3cccnc23)c1
IC50 [16]: 0.271 µM
Vd [19]: 0.72 L/kg
IC50 (Phosphodiesterase 4): 0.851 µM
AUC [20]: 46.1 µM·h
half-life [21]: 23 h
IC50 [17]: 0.019 µM
Cmax [22]: 2.8 µM
solubility thermodynamic [6]: > 4000 µg/mL
IC50 [18]: 0.168 µM
Tmax [23]: 2.15 h
clearance [24]: 0.0696 L/h/kg
F (Rattus norvegicus [29]): 158%

O=C([O-])C1CCN(c2cc3cccnc3c(-c3cccc(F)c3)n2)CC1.[Na+]
half-life [12]: 17 h
Vd [28]: 0.24 L/kg
F (Rattus norvegicus [34]): 70%
AUC (Rattus norvegicus [35]): 3919 µM·min
Tmax [15]: 2.88 h
